# Measurements as given in article PMC7195562 (Journal of Advanced Research, 2020).
# Like-named read-outs stand apart in the source and are kept apart here. Ends that are not written are not given here. Peptide text beside a SMILES is read from it.
# T1: NS3 genotype-4 (Hepatitis C virus genotype 4a, UniProt O39929)
# T1 sequence (O39929 1027-1657 limits assumed): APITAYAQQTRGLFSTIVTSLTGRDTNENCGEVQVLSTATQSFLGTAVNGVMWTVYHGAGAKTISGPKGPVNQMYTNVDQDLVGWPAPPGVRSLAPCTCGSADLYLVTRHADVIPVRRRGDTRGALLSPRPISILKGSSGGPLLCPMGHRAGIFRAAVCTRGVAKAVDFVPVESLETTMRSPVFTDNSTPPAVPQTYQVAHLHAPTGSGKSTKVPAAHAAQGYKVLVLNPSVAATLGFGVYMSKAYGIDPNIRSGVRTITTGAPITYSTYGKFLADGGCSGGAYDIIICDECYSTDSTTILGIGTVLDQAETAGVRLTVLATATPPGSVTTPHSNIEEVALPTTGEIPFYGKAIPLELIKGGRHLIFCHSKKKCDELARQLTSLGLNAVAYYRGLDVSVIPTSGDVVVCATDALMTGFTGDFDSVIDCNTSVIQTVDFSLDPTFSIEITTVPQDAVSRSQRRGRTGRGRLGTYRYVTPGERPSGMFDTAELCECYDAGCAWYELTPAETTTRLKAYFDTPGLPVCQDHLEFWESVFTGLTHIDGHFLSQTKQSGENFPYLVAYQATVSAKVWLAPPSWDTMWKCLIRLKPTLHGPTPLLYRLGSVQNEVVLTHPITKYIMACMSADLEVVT
# T2: fluorescein isothiocyanate-labeled NS4A(21'-34') core peptide (hepatitis C virus, also: FITC label, position not given here)
# T2 peptide: KKGSVVIVGRIVLSGKK
# B1: NS3 domain of HCV genotype-4 (domain or fragment)
# chain: APITAYAQQTRGLFSTIVTSLTGRDTNENCGEVQVLSTATQSFLGTAVNGVMWTVYHGAGAKTISGPKGPVNQMYTNVDQDLVGWPAPPGVRSLAPCTCGSADLYLVTRHADVIPVRRRGDTRGALLSPRPISILKGSSGGPLLCPMGHRAGIFRAAVCTRGVAKAVDFVPVESLETTMRSP
# How the values were obtained:
# NS3 genotype-4 = molecular target: T1, NS3 genotype-4; assay: Fluorescence anisotropy, dissociation constant of FITC-NS4A with NS3; type: binding, HCV genotype-4
# Outline: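 His-tagged HCV-4 NS3 domain (expressed in E. coli Rosetta (DE3) pLysS, Ni-NTA purified) serially diluted in 20 mM HEPES, 10 mM DTT, 200 mM NaCl, pH 7.6, with 0.1 µM FITC-labelled NS4A 21'-34' core peptide. Shaken at room temperature for 15, 45, 90 and 120 min. Fluorescence anisotropy read at 480/520 nm. Kd fitted with a single-binding-site model at 90 min.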
# [1] = tested on: NS3 domain of HCV genotype-4; assay: Differential static light scattering; type: binding
# [2] = molecular target: T2, fluorescein isothiocyanate-labeled …; assay: fluorescence polarisation
# [3] = molecular target: B1; assay: differential static light scattering
# [4] = molecular target: B1; assay: differential static light scattering
# [5] = molecular target: B1; assay: differential static light scattering
# [6] = molecular target: B1; assay: differential static light scattering
# [7] = molecular target: B1; assay: differential static light scattering
# [8] = molecular target: B1; assay: differential static light scattering
# [9] = molecular target: B1; assay: differential static light scattering
molecule,measurement,setting,value
CC[C@H](C)[C@H](NC(=O)[C@H](CCCNC(=N)N)NC(=O)CNC(=O)[C@@H](NC(=O)[C@@H](NC(=O)[C@@H](NC(=O)[C@@H](NC(=O)[C@H](CO)NC(=O)CNC(=O)[C@H](CCCCN)NC(=O)[C@@H](N)CCCCN)C(C)C)C(C)C)[C@@H](C)CC)C(C)C)C(=O)N[C@H](C(=O)N[C@@H](CC(C)C)C(=O)N[C@@H](CO)C(=O)NCC(=O)N[C@@H](CCCCN)C(=O)N[C@@H](CCCCN)C(=O)O)C(C)C [NS4A] (H-KKGSVVIVGRIVLSGKK-OH),Kd,NS3 genotype-4,0.169 ± 0.0037 µM
GSxG23VIVGRIVLSG [Pep-15],Tagg shift higher than that of the native NS4A,"[1]; 2:1 ratio, room temperature, 2 h",1.07 °C
same,binding affinity by DSLS compared with the native peptide,[1]; all conditions (Fig. S6),higher binding affinity than the native peptide
B1,Kd,[2],0.169 ± 0.0037 µM
KKGSVVIVGRIVLSGKK [native NS4A(21'-34') core peptide (KK-GSVVIVGRIVLSG-KK)],ΔTagg,[3],1.62 °C
same,ΔTagg,[4],2.09 °C
same,ΔTagg,[5],0.998 °C
same,ΔTagg,[6],1.71 °C
same,ΔTagg,[7],1.97 °C
same,ΔTagg,[8],3.16 °C
same,ΔTagg,[9],2.83 °C
